Test results published in ChEMBL document CHEMBL6134796, “Development and Evaluation of Indole-Based Phospholipase D Inhibitors for Lung Cancer Immunotherapy” (J Med Chem, 2025).
Active and inactive are the calls of the source. No cut-off for these calls is given here.

Key:
A549 [1] = experiment: Inhibition of PLD1 L425A mutant (unknown origin) overexpressed in human A549 cells; assay type: cell-based
Procedure, shortened: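 A549 cells transfected with wild-type PLD1, PLD1 mutants (L425A, F614A, F789A) or PLD2, then compound-treated. PLD activity measured as [3H]phosphatidylbutanol formed in the presence of 1-butanol after [3H]myristic acid labeling, expressed as % of total lipid cpm. At least three independent experiments.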

NCI-H460 = experiment: Cytotoxicity against human NCI-H460 cells assessed as inhibition of cell growth incubated for 48 hrs by WST-1 assay; assay type: functional, cell-based; settings: NCI-H460, 48 h
Procedure, shortened: (§1)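 WST-1 viability assay. Cells seeded at 5 × 10^3 per well and incubated 24 h at 37 °C, then exposed to drug for 48 h. Absorbance read at 450 nm, in triplicate. IC50 taken as the concentration giving 50% growth inhibition versus control.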

[2] = Cytotoxicity against human HCC15 cells assessed as inhibition of cell growth incubated for 48 hrs by WST-1 assay; assay type: functional, cell-based; settings: HCC15, 48 h; procedure, shortened: as §1
A549 [3] = experiment: Inhibition of cell migration in human A549 cells measured after 24 hrs by crystal violet staining based light microscopic analysis; assay type: functional
A549 [4] = experiment: Induction of apoptosis in human A549 cells by annexin V and PI staining based flow cytometry analysis; assay type: functional, cell-based
A549 [5] = experiment: Induction of apoptosis in human A549 cells assessed as increase in caspase-3 activity measured up to 48 hrs in presence of gemcitabine […]; assay type: functional, cell-based
Procedure, shortened: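 A549 cells given compound, gemcitabine, or both. Apoptosis assessed by PI staining, annexin V flow cytometry, cleaved PARP immunoblot, and caspase-3 activity. For caspase-3: drugs at 10 μM for 48 h, then 1 μM NucView 488 substrate for 30 min, with 1 μM Hoechst 33342, read by plate fluorescence.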

[6] = Metabolic stability in human plasma assessed as parent compound remaining at 10 uM measured after 120 mins; assay type: ADME, cell-free; settings: read-out: Stability
Procedure, shortened: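 Citrated human plasma spiked to final 10 μM, incubated at 37 °C for 0, 30 and 120 min; quenched with acetonitrile containing internal standard, vortexed, centrifuged at 4 °C; parent remaining quantified by LC-MS/MS in MRM mode on C18 column, formic acid water/acetonitrile gradient.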

[7] = system: Lewis lung carcinoma cell line; experiment: Antitumor activity against mouse Lewis lung carcinoma cell line allografted in male C57BL/6 mouse model assessed as increase in caspase 3 expression at 10 mg/kg, po measured every other day for 3 weeks by IHC analysis; assay type: functional, organism-based
Procedure, shortened: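 Syngeneic model: 6-week-old male C57BL/6 mice given 3 × 10^5 LLC cells in 50 μL PBS subcutaneously in the flank. At day 7, mice were randomized to vehicle PO daily or 10 mg/kg PO every other day for 3 weeks. Caliper volume was taken every 2 days as ([…])/2, with tumor weight at end. Spleen size and weight were recorded. Ki67 and cleaved caspase-3 were scored by IHC (DAB, hematoxylin).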

Mus musculus = experiment: In vivo inhibition of KRAS activation in male C57BL/6 mouse allografted with mouse Lewis lung carcinoma cell line assessed as decrease in ERK phosphorylation at 10 mg/kg, po; assay type: functional, organism-based
[8] = target: T1, Phospholipase D1 (Mus musculus) (UniProt Q9Z280); experiment: In vivo inhibition of PLD1 in male C57BL/6 mouse allografted with mouse Lewis lung carcinoma cell line assessed as increase in calreticulin expression at 10 mg/kg, po by immunofluorescence analysis; assay type: functional, organism-based
T1 sequence (whole entry): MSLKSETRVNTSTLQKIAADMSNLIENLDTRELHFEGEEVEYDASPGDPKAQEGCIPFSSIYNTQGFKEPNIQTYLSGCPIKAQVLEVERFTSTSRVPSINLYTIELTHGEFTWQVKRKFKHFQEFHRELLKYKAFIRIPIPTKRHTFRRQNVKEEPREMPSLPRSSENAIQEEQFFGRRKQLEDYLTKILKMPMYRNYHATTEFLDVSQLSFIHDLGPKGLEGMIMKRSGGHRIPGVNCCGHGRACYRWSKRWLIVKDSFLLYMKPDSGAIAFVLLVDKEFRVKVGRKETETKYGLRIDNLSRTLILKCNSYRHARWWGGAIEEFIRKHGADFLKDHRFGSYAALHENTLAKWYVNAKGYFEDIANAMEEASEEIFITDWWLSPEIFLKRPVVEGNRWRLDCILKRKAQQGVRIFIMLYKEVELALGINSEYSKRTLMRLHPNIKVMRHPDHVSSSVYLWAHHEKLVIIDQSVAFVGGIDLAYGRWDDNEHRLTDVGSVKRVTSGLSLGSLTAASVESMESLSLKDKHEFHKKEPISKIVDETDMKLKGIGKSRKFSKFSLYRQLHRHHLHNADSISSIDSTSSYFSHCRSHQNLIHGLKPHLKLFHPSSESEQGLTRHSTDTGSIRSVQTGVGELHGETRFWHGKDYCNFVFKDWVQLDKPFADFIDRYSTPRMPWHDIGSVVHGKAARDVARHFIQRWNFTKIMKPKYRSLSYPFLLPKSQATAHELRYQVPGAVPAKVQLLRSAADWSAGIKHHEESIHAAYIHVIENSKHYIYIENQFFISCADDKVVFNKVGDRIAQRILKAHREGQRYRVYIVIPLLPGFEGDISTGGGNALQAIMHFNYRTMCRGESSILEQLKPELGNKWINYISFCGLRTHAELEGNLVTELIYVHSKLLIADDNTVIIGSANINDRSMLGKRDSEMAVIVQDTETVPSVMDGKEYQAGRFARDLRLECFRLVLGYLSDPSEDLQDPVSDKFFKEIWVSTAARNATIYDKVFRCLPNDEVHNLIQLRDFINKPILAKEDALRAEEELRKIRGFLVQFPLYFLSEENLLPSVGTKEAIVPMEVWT

[9] = system: Lewis lung carcinoma cell line; experiment: Antitumor activity against mouse Lewis lung carcinoma cell line allografted in male C57BL/6 mouse model assessed as reduction in […] expression at 10 mg/kg, po measured every other day for 3 weeks by IHC analysis

remaining at 2 h, 10 µM [6]: 94.6%
SMILES: O=C(CCc1c[nH]c2ccccc12)Nc1cc(C(F)(F)F)cc(C(F)(F)F)c1
inhibition (A549 [1]): Active
IC50 (NCI-H460): 24.9 µM
IC50 [2]: 21.4 µM
inhibition (A549 [3]): Active
Activity (A549 [4]): Active
Activity (A549 [5]): Active
Activity [7]: Active
inhibition (Mus musculus): Active
inhibition [8]: Active
Activity [9]: Active
